Experimental data as given in ChEMBL document CHEMBL4270511, “Rational design and screening of peptide-based inhibitors of heat shock factor 1 (HSF1)” (Bioorg Med Chem, 2018).
Each block holds one substance with its values, some of them ahead of it. The source made the active and inactive calls. The calls are words filed in the database; no cut-off is given here.

Assays:
[1] = biological target: T1, Heat shock factor protein 1 (Homo sapiens) (UniProt Q00613); assay: Inhibition of recombinant human HSF1 expressed in Escherichia coli BL21 (DE3) assessed as reduction in HSF1 trimer-5-fluorescein labeled HSE interaction at 400 uM preincubated for 1 hr followed by DNA tracer addition and measured after 15 mins by competitive fluorescence polarization assay
T1 sequence (whole entry): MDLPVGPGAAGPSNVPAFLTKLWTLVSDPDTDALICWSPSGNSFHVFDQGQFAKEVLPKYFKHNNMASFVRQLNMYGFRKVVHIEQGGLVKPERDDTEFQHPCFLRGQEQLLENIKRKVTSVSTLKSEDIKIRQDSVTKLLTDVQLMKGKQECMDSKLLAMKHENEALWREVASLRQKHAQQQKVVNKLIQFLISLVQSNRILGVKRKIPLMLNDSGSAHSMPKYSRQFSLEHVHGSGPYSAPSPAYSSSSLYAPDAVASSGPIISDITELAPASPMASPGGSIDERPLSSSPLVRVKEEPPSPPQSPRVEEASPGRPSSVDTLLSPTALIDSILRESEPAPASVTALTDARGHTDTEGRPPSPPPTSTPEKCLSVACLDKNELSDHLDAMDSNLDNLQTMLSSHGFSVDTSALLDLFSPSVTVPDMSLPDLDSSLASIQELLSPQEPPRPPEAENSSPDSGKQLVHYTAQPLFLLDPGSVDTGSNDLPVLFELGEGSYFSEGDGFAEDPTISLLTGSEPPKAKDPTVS
In short: (§1)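 His-HSF1 trimer, expressed in BL21 E. coli and isolated by SEC, was shaken with peptide in DMSO for 1 h at room temperature. 5-fluorescein HSE tracer was then added to give final 250 nM trimer, 15 nM tracer and 5% DMSO, followed by 15 min shaking. FP read at 485/530 nm. Single-point final peptide level 400 μM, scored as % inhibition relative to DMSO and tracer-only signals. Dose-response used serial dilutions from 800 μM, with nonlinear-regression IC₅₀ fitting. Duplicates.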

[2] = biological target: T1, Heat shock factor protein 1 (Homo sapiens); assay: (§2) Inhibition of recombinant human HSF1 expressed in Escherichia coli BL21 (DE3) assessed as reduction in HSF1 trimer-5-fluorescein labeled HSE interaction preincubated for 1 hr followed by DNA tracer addition and measured after 15 mins by competitive fluorescence polarization assay; in short: as §1
[3] = biological target: T2, Heat shock factor protein 1 (Homo sapiens, UniProt Q00613); assay: as §2; in short: as §1
T2 sequence (Q00613 whole entry): T1 sequence (whole entry)

[4] = biological target: T1, Heat shock factor protein 1 (Homo sapiens); assay: (§3) Inhibition of recombinant human HSF1 expressed in Escherichia coli BL21 (DE3) assessed as reduction in HSF1 trimer-5-fluorescein labeled HSE interaction preincubated of protein with DNA tracer up to 24 hrs followed by compound addition and measured after 15 mins by fluorescence polarization assay; conditions: in the assay text read “measured after 1 hr” for “measured after 15 mins”
In short: (§4)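 Peptide added to a pre-formed complex of HSF1 trimer (250 nM) and 5-fluorescein HSE tracer (15 nM), then co-incubated a further 1 h before FP reading at 485/530 nm. Buffer was 25 mM HEPES, 75 mM NaCl, pH 7.5, 10 mM MgCl₂, 0.01% Triton-X. IC₅₀ from nonlinear regression; duplicate experiments.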

[5] = biological target: T2, Heat shock factor protein 1; assay: as §3; conditions: in the assay text read “measured after 1 hr” for “measured after 15 mins”; in short: as §4
[6] = biological target: T1, Heat shock factor protein 1 (Homo sapiens); assay: Disruption of full length human HSF1 trimer structure at 20 uM after 30 mins by size-exclusion chromatographic method
In short: (§5)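 SEC-purified full-length human HSF1 trimer (2 μM) incubated with 20 μM peptide (10-fold molar excess) or DMSO (2% v/v) at 4 °C for 30 min. Samples then run on Sephacryl S-400 SEC, and collected fractions analysed by immunoblot to follow oligomeric state.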

[7] = biological target: T1, Heat shock factor protein 1 (Homo sapiens); assay: Disruption of full length human HSF1 trimer structure at 20 uM after 30 mins by SDS-PAGE analysis
[8] = biological target: T1, Heat shock factor protein 1 (Homo sapiens); assay: Disruption of full length human HSF1 trimer structure at 20 uM after 30 mins by Western blot analysis; in short: as §5
DNA = assay: Binding affinity to 5-fluorescein labeled HSE DNA (unknown origin) after 15 mins to 24 hrs by fluorescence polarization method; assay type: nucleic-acid assay
In short: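 Tracer-binding control: peptides serially diluted from 400 μM, incubated with 15 nM 5-fluorescein HSE tracer alone (no protein) for 15 min, 1 h, 3 h and 24 h. Read by FP at excitation 485 nm and emission 530 nm, with 15-min mP values plotted. Buffer was 25 mM HEPES, 75 mM NaCl, pH 7.5, 10 mM MgCl₂, 0.01% Triton-X. Triplicates.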

inhibition [1]: 21%
Substance: Ac-DAMDSNL-NH2

inhibition [1]: 0.4%
Substance: Ac-DKNELSDHL-NH2

inhibition [1]: 91% | inhibition [2]: Dose-dependent effect | IC50 [3]: 13 µM | inhibition [4]: Dose-dependent effect | IC50 [5]: 14 µM | Activity [6]: inactive | Activity [7]: inactive | Activity [8]: inactive
Substance: Ac-DKNELSDHLDAMDSNL-NH2

inhibition [1]: 8.1%
Substance: Ac-DVQLMKGKQECMDSKLLAMKHENEALWREV-NH2

inhibition [1]: 64% | inhibition [2]: Dose-dependent effect | IC50 [3]: 150 µM
Substance: Ac-HLDAMDSNLDNLQTMLSSHGFSVDTSALLD-NH2

inhibition [1]: > 100%
Substance: Ac-IKIRQDSVTKLLTDVQLMKGKQECMDSK-NH2

inhibition [1]: 8.2%
Substance: Ac-LAMKHENEAL-NH2

Activity (DNA): Active
Substance: Ac-LAMKHENEALWREVASLRQKHAQQQKVVNKL-NH2

inhibition [1]: 22%
Substance: Ac-RQKHAQQQKVVNKL-NH2

inhibition [1]: 27%
Substance: Ac-WREVASL-NH2
